A1 inh: caspase 3/7 activation in MEF A1-2A-BIM cells, primary screen, A1 inhibitor project, cell-based, luminescence, HTS; Caspase-Glo 3/7 luminescence, 3 h; percent of clofoctol response, vehicle zero; caspase activation, % (concentration not given with the values); 330,000 compounds, 0.066% hits;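 active = over half of replicate activation scores above 10%, or exactly half above 10 with the replicate mean above 10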
GC-B act: human GC-B receptor activators, primary screen, HEK293 GC-B cells, cGMP TR-FRET, EC30 CNP. Atrial natriuretic peptide receptor 2 (Homo sapiens), P20594. activation, % at 10 µM. 370,000 compounds, 0.11% hits. 0% at EC30 CNP, 100% saturating CNP;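 active = activation at 10 µM reaching about 35% in either raw or pattern-adjusted values, limit read from the data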
Target sequence (P20594 whole entry, looked up): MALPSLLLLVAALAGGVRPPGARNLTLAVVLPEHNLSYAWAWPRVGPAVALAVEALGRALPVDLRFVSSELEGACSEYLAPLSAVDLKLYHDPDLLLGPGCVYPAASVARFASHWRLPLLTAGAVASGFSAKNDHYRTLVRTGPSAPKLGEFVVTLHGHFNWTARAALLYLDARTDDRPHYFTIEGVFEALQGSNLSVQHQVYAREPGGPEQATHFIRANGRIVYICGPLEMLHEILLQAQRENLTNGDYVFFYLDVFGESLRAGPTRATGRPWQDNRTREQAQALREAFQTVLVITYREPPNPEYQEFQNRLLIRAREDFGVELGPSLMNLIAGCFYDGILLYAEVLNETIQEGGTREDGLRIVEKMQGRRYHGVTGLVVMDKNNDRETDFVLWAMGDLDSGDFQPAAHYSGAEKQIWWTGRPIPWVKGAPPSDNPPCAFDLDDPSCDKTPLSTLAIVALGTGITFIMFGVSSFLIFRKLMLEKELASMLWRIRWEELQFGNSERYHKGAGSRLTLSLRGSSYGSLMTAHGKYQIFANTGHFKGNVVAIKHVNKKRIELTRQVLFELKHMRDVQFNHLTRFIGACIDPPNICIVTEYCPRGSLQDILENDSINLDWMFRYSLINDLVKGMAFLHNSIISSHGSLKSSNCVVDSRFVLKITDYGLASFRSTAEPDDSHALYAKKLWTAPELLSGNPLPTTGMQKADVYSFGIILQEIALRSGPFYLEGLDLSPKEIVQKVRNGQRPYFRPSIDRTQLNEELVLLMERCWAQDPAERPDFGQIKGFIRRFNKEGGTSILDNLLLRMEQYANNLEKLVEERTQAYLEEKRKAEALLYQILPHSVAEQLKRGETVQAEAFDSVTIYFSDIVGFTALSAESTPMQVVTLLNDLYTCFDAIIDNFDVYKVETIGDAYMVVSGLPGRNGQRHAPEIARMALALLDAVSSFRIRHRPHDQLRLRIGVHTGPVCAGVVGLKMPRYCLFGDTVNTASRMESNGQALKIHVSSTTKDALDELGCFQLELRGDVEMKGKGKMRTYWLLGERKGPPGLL
Tb MetRS inh: T. brucei MetRS inhibitors, primary screen, biochemical, luminescence | 360,000 compounds, 0.4% hits | purified T. brucei MetRS, ATP depletion, Kinase-Glo luminescence | methionyl-tRNA synthetase (Trypanosoma brucei brucei) | inhibition, % at 11.9 µM;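 active = inhibition above a per-plate cutoff of the control wells' mean inhibition plus 3 SD, cut at about 5.5% in these data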
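Material: parasite MetRS enzyme / Replication: singlicate, one well per compound / Signal: luminescence of leftover ATP / Schedule: 2 h aminoacylation at 25 °C after 15 min preincubation / Medium: HEPES-MgCl2-KCl buffer plus DTT, spermine, BSA, pyrophosphatase / Doses: 11.9 µM single point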
NPR1 activator: GC-A stimulated cGMP production enhancers – HEK293 GC-A cells, cGMP TR-FRET, EC30 ANP, primary screen. 0% at EC30 ANP, 100% saturating ANP. AID 1671463, 2021. 370,000 compounds, 0.14% hits. activation, % at 10 µM; in the data active = activation above about 40%
SKN-1 block: suppressors of acrylamide-induced Pgst-4::GFP reporter in worms, primary screen, SKN-1 inhibitor project, whole organism, uHTS, GFP/RFP fluorescence ratio, strain VP596. inhibition, % at 21.8 µM. 360,000 compounds, 0.49% hits. C. elegans VP596 Pgst-4::GFP/RFP ratio, 24 h;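 active = interference check ratio from 0.5 to 1.5 plus GFP to RFP signal ratio inhibition reaching or exceeding a fixed threshold, cut at about 30% in these data, passing the limit was not always enough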
MT1-MMP act inh: blockers of MT1-MMP proenzyme processing, primary screen, HT1080 RFP-PRO-GFP cells, GFP/RFP fluorescence; Matrix metalloproteinase-14 (Homo sapiens), P50281; GFP/RFP ratio fluorescence, overnight; percent of plate control window, DMSO zero; GFP/RFP ratio change, % at 20 µM; 360,000 compounds, 0.061% hits; AID 651647, 2012;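 active = GFP/RFP ratio change of at least 30% with cell ATP level not reduced by more than half and red fluorescence within 50% of control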
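Test system: HT1080 RFP-PRO-GFP cells; Benchmarks: DMSO and RFP-L50D-GFP cell wells; Timing: cells overnight before dosing, compound overnight, 37 °C, 5% CO2; Compound: one 20 µM compound dose with 1% DMSO; Read-out: GFP/RFP fluorescence ratio.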
Hits are given with their value; . = inactive; ? = inconclusive; / = not tested or not shown. Only some compounds are listed: those with a hit (about 1.1% of all), similar ones and a draw of the others.

SMILES	A1 inh	GC-B act	Tb MetRS inh	NPR1 activator	SKN-1 block	MT1-MMP act inh
Cc1ccc2c(c1)C(CS(=O)(=O)NC1CCCC1)NC2 (stereo not drawn)	/	.	/	.	/	/
O=C1C=CC(=O)N1CCCCCCN1C(=O)C=CC1=O	.	36	/	.	/	/
Brc1ccc(Cn2nnc(-c3ccc(N4CCOCC4)cc3)n2)cc1	/	.	/	.	/	/
CC(=O)Nc1cc(C(=O)OCC(=O)c2ccc(C)cc2)ccc1C	.	.	.	.	.	.
Cc1[nH]c2ccc(Br)cc2c(=O)c1CN1CCOCC1	.	.	35	.	.	.
Cc1c(C(O)CN2CCN(Cc3ccc4c(c3)OCO4)CC2)c2ccccc2n1C (stereo not drawn)	.	.	.	.	.	.
Cn1ncc(C#N)c1/N=C/N1CCCC1	.	.	.	.	42	.
O=C(/C=C/c1cccs1)c1ccc(N2CCOCC2)cc1	.	.	.	.	36	.
Cc1ccc(S(=O)(=O)N2C=C(c3ccccc3)c3ccccc3-c3ccccc32)cc1	/	.	/	.	/	/
COP(=O)(O)C(C)NC(=O)OCc1ccccc1 (stereo not drawn)	/	.	/	.	/	/
Cc1ccc(N(CC(=O)Nc2ccc(S(=O)(=O)N3CCOCC3)cc2)S(C)(=O)=O)cc1C	.	.	.	.	.	.
O=C(O)CN1C(=O)C=CC1=O	/	.	.	.	.	.
CCCOC(=O)c1ccc(Oc2c(-c3ccc(OCC)cc3O)n[nH]c2C)cc1	.	.	.	.	.	.
Cc1ccc(NC(=O)Cn2nnc(-c3ccncc3)n2)cc1C	/	.	/	.	/	/
CNC(=O)[C@@H]1CC=C[C@@H]2CCN(c3ccccc3)C(=O)[C@@H]21	/	.	/	.	/	/
c1ccc(-c2cc3c(N4CCN(c5ncccn5)CC4)ncnc3s2)cc1	.	.	.	52	.	.
C#CCOCCOCCOCCNc1nc(N2CCN(C(=O)[C@H]([C@@H](C)CC)n3cc(CCCCN)nn3)CC2)nc(N2CCN(C(=O)[C@H](C)n3cc(CCC(=O)O)nn3)CC2)n1	.	53	.	.	.	.
CN(CCc1ccccn1)C(=O)c1cc2ccccn2n1	/	.	/	.	/	/
CCOC(=O)C1=C(CN2CCSCC2)NC(=O)NC1c1cc(C)ccc1C (stereo not drawn)	.	.	.	.	.	.
O=C(CSCc1cccc(Br)c1)N=Nc1c(O)[nH]c2ccccc12	.	.	.	.	.	.
CC(=O)Nc1sc2c(c1-c1nc3ccccc3s1)CCCN(C(C)C)C2	/	.	/	.	/	/
C/C(=N\OCc1ccc(C#N)cc1)c1cc2ccccc2o1	.	.	.	.	54	.
Cc1cc(C(=O)O[C@@H]2CCC[C@]3(C(=O)N(Cc4ccccc4)c4ccccc43)[C@H]2NC(=O)CCc2ccccc2)no1	/	.	/	.	/	/
COc1cccc(C(=O)NCC(=O)N2CCC3(CC2)NCCc2[nH]cnc23)c1	.	.	.	.	36.4	.
CC(O)CC(=O)O (stereo not drawn)	.	.	.	.	41	.
SMILES	A1 inh	GC-B act	Tb MetRS inh	NPR1 activator	SKN-1 block	MT1-MMP act inh
COc1cc(NCCCCC(C)N)c2nccc(C)c2c1 (stereo not drawn)	/	.	.	.	36	.
CC(C)c1ccc(C(=O)Nc2cc(Cl)ccc2C(=O)O)cc1	/	.	/	.	/	/
COc1cc(O)c([C@@H](CC(=O)N2CC(C)CC(C)C2)c2ccc3c(c2)OCO3)c(OC)c1 (stereo partly drawn)	/	.	/	.	/	/
CCC(COC)Oc1cc(NCc2ccccc2)c2ncn(C(C)C)c2c1 (stereo not drawn)	.	57	.	.	.	.
CN(C)S(=O)(=O)c1cccc(C(=O)N=C2N=C3C=CC(Cl)=CN3Cc3ccccc32)c1	.	.	.	.	57	.
Nc1nnc(SCCOc2cccc(Br)c2)s1	.	.	.	.	.	.
O=[N+]([O-])c1ccc2nc(-c3ccc(Cl)cc3)n(OCc3ccccc3)c2c1	.	.	.	.	41	.
Cc1ccnc(SCc2cc(=O)c(OC(=O)c3ccc([N+](=O)[O-])cc3)co2)n1	/	.	/	.	/	/
CC(CCC(C)C(C)(C)C)[C@@H]1CC[C@H]2C3C[C@H](OS(O)(=S)=S)[C@H]4C[C@H](OS(O)(=S)=S)[C@@H](OS(O)(=S)=S)C[C@]4(C)[C@H]3CC[C@]12C (stereo partly drawn) (tested in a mixture with another compound)	.	/	15.7	/	.	.
CCOc1ccc(NC(=O)CCN2CCN(C)CC2)cc1	.	.	.	.	37	.
CCC(=O)N1CCc2cc(Br)c(S(=O)(=O)NCCCN(CC)Cc3ccccc3)cc21	/	.	/	.	/	/
CCCCCCC/C=C(\C)[C@@H](O)[C@@H](C)C(=O)N1CCC[C@@H]1C(=O)O	/	.	/	.	/	/
O=C(Nc1nccs1)c1ccc(Br)cc1	.	.	.	.	.	.
O=C1c2ccccc2-c2ccc(P(=O)(O)O)cc21	/	.	/	.	/	/
Cc1cc([N+](=O)[O-])ccc1NCc1ccccc1	.	/	.	/	36.9	.
Cc1cc(NC(C)c2ccccc2)n2ncc(-c3ccccc3)c2n1 (stereo not drawn)	?	.	.	50	.	.
Cc1cccc(C#Cc2ccccc2)n1	.	.	.	.	46	.
COc1ccc(COc2ccc3c(C)cc(=O)oc3c2)cc1	.	.	.	.	.	.
CN(C)S(=O)(=O)NC(c1ccccc1)c1ccccc1	.	.	.	.	36	.
COc1ccc(CCNC(=O)CCOc2ccc(C)cc2)cc1OC	6.1	.	.	.	.	.
CC1(C)Cc2c(c(N3CCOCC3)nc3sc4c(NCC5CCCO5)nnnc4c23)CS1 (stereo not drawn)	.	49	.	.	.	.

High-throughput results from PubChem BioAssay.
